Experimental data published in the EternaBench riboswitch data.

Tested on: MS2 coat protein
Assay: apparent Kd, MS2 coat protein; higher = weaker binding; RNA-MaP array; FMN 200 µM where present
Outline: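 The apparent Kd comes from binding curves fitted cluster by cluster, filtered, and summarised as a median. Those curves followed SNAP-549-labelled MS2 coat protein from 0.7 or 1.5 nM, doubling to 3 µM, on Illumina sequencing-chip clusters where stalled E. coli RNA polymerase had transcribed the designs, without and then with constant ligand. The buffer was 100 mM Tris-HCl pH 7.5, 80 mM KCl, 4 mM MgCl2, BSA, DTT, yeast tRNA and Tween-20, and green signal was normalised to red-channel RNA signal and control-cluster median Fmax.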

[1] = designed as: OFF switch for flavin mononucleotide, no ligand
[2] = ligand present: flavin mononucleotide, designed as: OFF switch for flavin mononucleotide
[3] = designed as: ON switch for flavin mononucleotide, no ligand
[4] = ligand present: flavin mononucleotide, designed as: ON switch for flavin mononucleotide

| Sequence | apparent Kd [1] [µM] | apparent Kd [2] [µM] | apparent Kd [3] [µM] | apparent Kd [4] [µM] |
| --- | --- | --- | --- | --- |
| AUAACGUCAGGAUAUUUCCAGAGGGUCAUAGGACCCAUUGGAAAGAAGGGACAUGAGGAUCACCCAUGUCGGUG | 0.136 | 0.391 | – | – |
| AUAAGCUCGUCAGGAUAUACGUCACUGCUUCGGCAGUGAGGUAUGAUCACAUGAGGAUCACCCAUGUAGAAGGGACGAGCUUAU | 0.00563 | 0.00857 | – | – |
| AUAAUGUAAGGAUAUAUGAAUCACGGUGAUACACCGUGAAGAUAGAAGGUACAUGAGGAUCACCCAUGUAGGGC | 0.0505 | 0.22 | – | – |
| AUAAUGUAAGGAUAUCAGUCGACUAGCUGCGGCUAGUCGACUGAGAAGGUACAUGAGGAUCACCCAUGUGUUUC | 0.0409 | 0.183 | – | – |
| AUAAUGUAAGGAUAUCAGUCGUAAUUAAUUUAAUUAUCGACUGAGAAGGUACAUGAGGAUCACCCAUGUGGUCA | 0.916 | 0.102 | – | – |
| AUAAUGUGAGGAUAUACAUGAGGAUCACCCAUGUAAUUAAAUCGGAGAGCCACAUUUCGUAGAAGGUACAUUUA | 0.0207 | 0.0226 | – | – |
| AUACACACGACAGGAUAUGGAAUGUAAGCUCAGAGACAUGAGGAUCACCCAUGUACCUGUCUUGCCCAGAAGGGUCGCAAAAGA | – | – | 0.327 | 0.0645 |
| AUACAUGAGGAUCACCCAUGUUACUGGGUCUUAAUAGAACGUAGAAGGAUGAUAUUAUAAAUAACAUAGGAUAUACAAUAUUGU | 0.132 | 0.0642 | – | – |
| AUACAUGUCCGAGGAUAUCUGGAAACAUUUUCAAGAGAAGGCGGACAUGAGGAUCACCCAUGUCUCUCCUCAUCAAAUCCAAGU | 0.00784 | 0.0466 | – | – |
| AUACCACGAGGAUAUCGUCUAUUUCACAUGAGGAUCACCCAUGUUAUCUUUGUUUCGUUUCGAGAAGGCGUGUUUU | 0.0331 | 0.0232 | – | – |
| AUACCACGAGGAUAUCGUCUCUCCCACAUGAGGAUCACCCAUGUUAUCCAUGUUUCGUUUCGAGAAGGCGUGGGUU | 0.0833 | 0.0702 | – | – |
| AUACCUUAUGAGAAGGCGAUCAUGAAACAUGAUCGAGGAUAUCAUGUAAACAUGAGGAUCACCCAUGUAUGGGUAUUAUGGUAG | – | – | 0.034 | 0.0105 |
| AUACUCAUGUAAGGAUAUGCAGCCGAACCGGCUGCAGAAGGUACUAUAAUACAUGAGGAUCACCCAUGUCAAAAUAAAAUAGUU | – | – | 0.052 | 0.0215 |
| AUACUCAUGUAAGGAUAUGCAGCCGUUUCGGCUGCAGAAGGUACUAUAAUACAUGAGGAUCACCCAUGUCUCUCGCAUUGCGAG | – | – | 0.131 | 0.178 |
| AUACUUAAUGAAGGAUAUCUUAGCAUAAACCUGAGAGAAGGUCAUUAUUACAUGAGGAUCACCCAUGUUGUAGUUAAUGGGUAA | 0.199 | 0.254 | – | – |
| AUACUUAAUGAAGGAUAUCUUAGCAUAAACCUGAGAGAAGGUCAUUAUUACAUGAGGAUCACCCAUGUUGUGGUUAAUGGGUAA | 0.264 | 0.327 | – | – |
| AUAGCUCCCUAGAAGGGCCAACCAGUAUUCCAUCAGGUAUUUGCGGUAGGUAGGAUAUGGGACAUGAGGAUCACCCAUGUGUAG | – | – | 0.0358 | 0.0258 |
| AUAUAUAAUAAGAAGGUGCCAGCGAGAGCUGCACAUGAGGAUCACCCAUGUUGUCGGUGACGACGCAAGGAUAUUAUUAUAUAU | – | – | 0.0568 | 0.0185 |
| AUAUAUAGUGUGAGGAUAUGCUGGUCCUUGGAUCAGCAGAAGGCACAUGAGGAUCACCCAUGUAGUUAAAUAUA | 0.036 | 0.107 | – | – |
| AUAUCUUGUCGAGGAUAUGUUGUAUUGAUCUGAAAACAUGAGGAUCACCCAUGUAUACGGUGGGAACAGAAGGUGAAUGUAGAA | 0.574 | 0.715 | – | – |
| AUAUGAUAGAUAGGAUAUACAGAUGAAUAAUAAGUAGAAGGAUCAAAUGGGAAUUAUACAUGAGGAUCACCCAUGUUUUUGGAU | – | – | 0.0501 | 0.0321 |
| AUAUGAUAGAUAGGAUAUACAGUUGAAUAAUAAGUAGAAGGAUCAAAUGGGAAUUAUACAUGAGGAUCACCCAUGUUUUUGGAU | – | – | 0.0441 | 0.0358 |
| AUAUUGUGAGGAUAUCCAAUAUAUGACAUGAGGAUCACCCAUGUUUCCACUCGUACCUCCGGAGAAGGCACAUUUU | 0.027 | 0.024 | – | – |
| AUAUUGUGAGGAUAUGAACUUAGUAUCGAAACAUACUAAGUUCAGAAGGCACAUGAGGAUCACCCAUGUUUCUC | 0.0686 | 0.43 | – | – |
| AUAUUUGUUUAGAAGGACAUGAGGAUCACCCAUGUCGCUGGGCGCGGGAAACCGUGGGCGGCCAUGUAGGAUAUAGGGAGAUAU | 0.0366 | 0.024 | – | – |
| AUCAAGUGAGGAUAUGAUAAUACAACAAACAAACAUCUACAUCAGAAGGCACAUGAGGAUCACCCAUGUUAAUC | 0.0227 | 0.0271 | – | – |
| AUCAGAUCUCGACUGUCCAACAUGAGGAUCACCCAUGUCAGAAGAAGGGACUAUUAACUAAUCUGUCAGGAUAUUUUGACGCGG | 0.0106 | 0.0497 | – | – |
| AUCAGCUCGUCAGGAUAUACGUCACUGCGUCAGCAGUGCGGUAAGAUCACAUGAGGAUCACCCAUGUAGAAGGGACGAGCUGAU | 0.0064 | 0.0201 | – | – |

| Sequence | apparent Kd [1] [µM] | apparent Kd [2] [µM] | apparent Kd [3] [µM] | apparent Kd [4] [µM] |
| --- | --- | --- | --- | --- |
| AUCAGCUCGUCAGGAUAUACGUCACUGCGUCAGCAGUGUGGAAAGAUCACAUGAGGAUCACCCAUGUAGAAGGGACGAGCUGAU | 0.0362 | 0.279 | – | – |
| AUCAGCUCGUCAGGAUAUACGUCACUGCGUCAGCAGUGUGGUAAGAUAACAUGAGGAUCACCCAUGUAGAAGGGACGAGCUGAU | 0.00729 | 0.0131 | – | – |
| AUCAGCUCGUCAGGAUAUACGUCACUGCGUCAGCAGUGUGGUAAGAUCACAUGAGGAUCACCCAUGUAGAAGGAACGAGCUGAU | 0.00841 | 0.0147 | – | – |
| AUCAGCUCGUCAGGAUAUACGUCACUGCGUCAGCAGUGUGGUAAGAUCACAUGAGGAUCACCCAUGUAGAAGGGACGACCUGAU | 0.0138 | 0.278 | – | – |
| AUCAGCUCGUCAGGAUAUACGUCACUGCGUCAGCAGUGUGUUAAGAUCACAUGAGGAUCACCCAUGUAGAAGGGACGAGCUGAU | 0.0067 | 0.0279 | – | – |
| AUCAGCUCGUCAGGAUAUACGUCACUGCGUCAGCCGUGUGGUAAGAUCACAUGAGGAUCACCCAUGUAGAAGGGACGAGCUGAU | 0.0166 | 0.247 | – | – |
| AUCAGCUCUUCAGGAUAUACGUCACUGCGUCAGCAGUGUGGUAAGAUCACAUGAGGAUCACCCAUGUAGAAGGGACGAGCUGAU | 0.0122 | 0.173 | – | – |
| AUCAGCUUGUCAGGAUAUGCGUGUCAACGAAAGUUGACAAUCUUAAUAACAUGAGGAUCACCCAUGUAGAAGGGACGAGCUGAU | 0.0171 | 0.0179 | – | – |
| AUCAGUACGUGAGGAUAUGCGUUACUGCGAAAGCAGUACGGUAAGAUCACAUGAGGAUCACCCAUGUAGAAGGCACGAACUGAU | 0.0189 | 0.0375 | – | – |
| AUCAUGAGAGGAUAUACAUGAGGAUCACCCAUGUGGUCAUCUCCACGGGCUCAAUUACGUAGAAGGCUCAUUUG | 0.018 | 0.0662 | – | – |
| AUCCACCGCACGGACACGUCGAGUCAGGAUAUACAUGAGGAUCACCCAUGUGAAGGCCGGCUCAUGUAGAAGGGACAGGCGUUG | 0.0104 | 0.0225 | – | – |
| AUCCAGCGAGGAUAUACAUAGAUUUUUUCGUUUUGUCUCGAACAUGAGGAUCACCCAUGUAGAAGGUGCUUCAC | 0.0825 | 0.081 | – | – |
| AUCCAUUGAGAGAAGGGAGUACAUGAGGAUCACCCAUGUGGUCGUUCAUACUCAGGAUAUCUAACUGGGUUAGUGGCGCACGCC | 0.166 | 0.367 | – | – |
| AUCCGGAGUCAGGAUAUGUGGCUAAAGAUGCGCAUAGAAGGGAUUACAUGAGGAUCACCCAUGUGGCUUACAUG | 0.132 | 0.109 | – | – |
| AUCCGGCGUGUAGGAUAUGGAUCCGAUUAGGAUCCAGAAGGACAUGAGGAUCACCCAUGUACAUGUAAACAGUCAUCACCGGAG | 0.0102 | 0.0564 | – | – |
| AUCGAACAUGAGGAUCACCCAUGUCAGUCGAACCAAGGAUAUGGGCAGGGUUCUCUUGCACCAGAAGGUGGCUAAA | – | – | 0.0569 | 0.0957 |
| AUCGGGAUUACAUGAGGAUCACCCAUGUCAGAACGGGUAGUUAGAAGGUGCCAUUAGGGAGAGGGUAAGGAUAUAAUUUUUGGC | – | – | 0.0146 | 0.0128 |
| AUCGUAACAGGAGGAUAUUACACUCGGUUGGUCCGCUGCGGGUUGAAACAUGAGGAUCACCCAUGUAAGAAGGCCUGUGUGACU | 0.317 | 0.103 | – | – |
| AUCGUGCUAGGAUAUACAGACGGGUGUAGACGUGCAGGCAAACAUGAGGAUCACCCAUGUAGAAGGAGUAGUUA | 0.159 | 0.0888 | – | – |
| AUCGUGUGAGGAUAUCGAUGUUGGACGUCUAGGUCUGAGCGCGAGAAGGCACAUGAGGAUCACCCAUGUAAUGG | 0.272 | 0.35 | – | – |
| AUGAGUAAAGCAGGAUAUCUAUUGACUCUGUAACAUGAGGAUCACCCAUGUAGAGAAGGGCUAAUUCUUACUCUUCGGAGUUGA | 0.0102 | 0.0117 | – | – |
| AUGCCUUAUGUAGGAUAUGCAUAGCAUUGCUAUGCAGAAGGACAUGAGGAUCACCCAUGUAUGUAUUCCAUACAUAUCUGGCAU | 0.0295 | 0.343 | – | – |
| AUGCGUGGCUAGGAUAUCGAGGAAUCUAGCCAGCGAGAAGGAGCCACAUGAGGAUCACCCAUGUGGUGAACCUC | 0.0228 | 0.0176 | – | – |
| AUGCUAGUGUGAGGAUAUACAUGAGGAUCACCCAUGUGUCCGAAGUACCGGACAUGAGGUACGUCGUAGAAGGUACAUUAGCAU | 0.021 | 0.102 | – | – |
| AUGCUAGUGUGAGGAUAUUAGACAUGAGGAUCACCCAUGUGUAAGAUCAUGACGAUCACGCAUGAUAAGAAGGUACAUUAGCAU | 0.0546 | 0.0997 | – | – |
| AUGCUAUACGAAGGAUAUGGUUACAUGAGGAUCACCCAUGUAAUUCUUGUGAUCUUGUUUAAGUUCCAGAAGGUCGUAUAGCUA | 0.0291 | 0.0882 | – | – |
| AUGCUAUACGAAGGAUAUGGUUACAUGAGGAUCACCCAUGUUAUGAUUGGUUACUUGUUUAGUUUCCAGAAGGUCGUAUAUUUA | 0.051 | 0.235 | – | – |
